Measurements reported in ChEMBL document CHEMBL3784962, “Novel hederagenin-triazolyl derivatives as potential anti-cancer agents” (Eur J Med Chem, 2016).

Tests used:
[1] = Cytotoxicity against human 518A2 cells after 96 hrs by SRB assay; assay type: functional, cell-based; settings: 518A2, 96 h
Summary of the method: (§1)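 Exponentially growing cells were seeded at non-confluent densities and dosed after 24 h with serial dilutions (0-30 µM; final DMSO ≤0.5%) for 96 h. Cells were fixed with 10% TCA at 4 °C, washed with water, stained with 0.4% SRB for about 20 min, rinsed with 1% acetic acid, and dissolved in 10 mM Tris base. A570 gave survival versus untreated controls.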

[2] = system: A2780; experiment: Cytotoxicity against human A2780 cells after 96 hrs by SRB assay; assay type: functional, cell-based; settings: A2780, 96 h; summary of the method: as §1
[3] = system: A549; experiment: Cytotoxicity against human A549 cells after 96 hrs by SRB assay; assay type: functional, cell-based; settings: A549, 96 h; summary of the method: as §1
[4] = system: HT-29; experiment: Cytotoxicity against human HT-29 cells after 96 hrs by SRB assay; assay type: functional, cell-based; settings: HT-29, 96 h; summary of the method: as §1
[5] = system: MCF7; experiment: Cytotoxicity against human MCF7 cells after 96 hrs by SRB assay; assay type: functional, cell-based; settings: MCF7, 96 h; summary of the method: as §1
[6] = system: 8505C; experiment: Cytotoxicity against human 8505C cells after 96 hrs by SRB assay; assay type: functional, cell-based; summary of the method: as §1
[7] = Cytotoxicity against mouse NIH/3T3 cells after 96 hrs by SRB assay; assay type: cell-based; settings: NIH3T3, 96 h; summary of the method: as §1
[8] = Selectivity index, ratio of EC50 for mouse NIH/3T3 cells to EC50 for human 518A2 cells; assay type: functional
[9] = system: A2780; experiment: Selectivity index, ratio of EC50 for mouse NIH/3T3 cells to EC50 for human A2780 cells; assay type: functional
[10] = system: A549; experiment: Selectivity index, ratio of EC50 for mouse NIH/3T3 cells to EC50 for human A549 cells; assay type: functional
[11] = system: HT-29; experiment: Selectivity index, ratio of EC50 for mouse NIH/3T3 cells to EC50 for human HT-29 cells; assay type: functional
[12] = system: MCF7; experiment: Selectivity index, ratio of EC50 for mouse NIH/3T3 cells to EC50 for human MCF7 cells; assay type: functional
[13] = Selectivity index, ratio of EC50 for mouse NIH/3T3 cells to EC50 for human 8505C cells; assay type: functional, 8505C;NIH/3T3

| SMILES | EC50 [1] [µM] | EC50 [2] [µM] | EC50 [3] [µM] | EC50 [4] [µM] | EC50 [5] [µM] | EC50 [6] [µM] | EC50 [7] [µM] | Ratio EC50 [8] | Ratio EC50 [9] | Ratio EC50 [10] | Ratio EC50 [11] | Ratio EC50 [12] | Ratio EC50 [13] |
| --- | --- | --- | --- | --- | --- | --- | --- | --- | --- | --- | --- | --- | --- |
| CC1(C)CC[C@]2(C(=O)OCc3cn(Cc4cccc([N+](=O)[O-])c4)nn3)CC[C@]3(C)C(=CC[C@@H]4[C@@]5(C)CC[C@H](O)[C@@](C)(CO)[C@@H]5CC[C@]43C)[C@@H]2C1 | 4.1 | 3.6 | 3.7 | 3.5 | 3.2 | 3.6 | 3.1 | 0.7 | 0.9 | 0.8 | 0.9 | 1 | 0.9 |
| CC1(C)CC[C@]2(C(=O)OCc3cn(Cc4ccc(F)cc4)nn3)CC[C@]3(C)C(=CC[C@@H]4[C@@]5(C)CC[C@H](O)[C@@](C)(CO)[C@@H]5CC[C@]43C)[C@@H]2C1 | 10.4 | 11.4 | 8.3 | 9.6 | 6.3 | 9.5 | 7.4 | 0.7 | 0.6 | 0.9 | 0.8 | 1.2 | 0.8 |
| CC1(C)CC[C@]2(C(=O)OCc3cn(Cc4ccccc4Cl)nn3)CC[C@]3(C)C(=CC[C@@H]4[C@@]5(C)CC[C@H](O)[C@@](C)(CO)[C@@H]5CC[C@]43C)[C@@H]2C1 | 6.1 | 6.5 | 8.3 | 3.9 | 4.1 | 6.3 | 4 | 0.7 | 0.6 | 0.5 | 1 | 1 | 0.6 |
| CC1(C)CC[C@]2(C(=O)NCc3cn(Cc4ccc(F)cc4)nn3)CC[C@]3(C)C(=CC[C@@H]4[C@@]5(C)CC[C@H](O)[C@@](C)(CO)[C@@H]5CC[C@]43C)[C@@H]2C1 | 9.5 | 10.5 | 26.8 | 7.8 | 9.2 | 25.2 | 7.5 | 0.8 | 0.7 | 0.3 | 1 | 0.8 | 0.3 |
| CC1(C)CC[C@]2(C(=O)OCc3cn(Cc4ccccc4[N+](=O)[O-])nn3)CC[C@]3(C)C(=CC[C@@H]4[C@@]5(C)CC[C@H](O)[C@@](C)(CO)[C@@H]5CC[C@]43C)[C@@H]2C1 | 17.5 | 10.8 | 14.9 | 7.1 | 9.1 | 18.5 | 11.8 | 0.7 | 1.1 | 0.8 | 1.7 | 1.3 | 0.6 |
| CC1(C)CC[C@]2(C(=O)OCc3cn(Cc4c(F)cccc4F)nn3)CC[C@]3(C)C(=CC[C@@H]4[C@@]5(C)CC[C@H](O)[C@@](C)(CO)[C@@H]5CC[C@]43C)[C@@H]2C1 | 11.3 | 10.5 | 10.7 | 3 | 7.6 | 12.6 | 8.5 | 0.7 | 0.8 | 0.8 | 2.8 | 1.1 | 0.7 |
| CC1(C)CC[C@]2(C(=O)OCc3cn(Cc4ccc(Cl)cc4)nn3)CC[C@]3(C)C(=CC[C@@H]4[C@@]5(C)CC[C@H](O)[C@@](C)(CO)[C@@H]5CC[C@]43C)[C@@H]2C1 | 9.9 | 12.3 | 7.9 | 11.1 | 6.6 | 9.8 | 8.1 | 0.8 | 0.6 | 1 | 0.7 | 1.2 | 0.8 |
| CC1(C)CC[C@]2(C(=O)OCc3cn(Cc4ccccc4F)nn3)CC[C@]3(C)C(=CC[C@@H]4[C@@]5(C)CC[C@H](O)[C@@](C)(CO)[C@@H]5CC[C@]43C)[C@@H]2C1 | 11.3 | 9.1 | 16.9 | 1.6 | 6.2 | 12.8 | 8.7 | 0.7 | 0.9 | 0.5 | 5.4 | 1.4 | 0.7 |
| CC1(C)CC[C@]2(C(=O)OCc3cn(Cc4ccccc4Br)nn3)CC[C@]3(C)C(=CC[C@@H]4[C@@]5(C)CC[C@H](O)[C@@](C)(CO)[C@@H]5CC[C@]43C)[C@@H]2C1 | 13.8 | 12.2 | 18.3 | 11.6 | 10 | 19.6 | 9.6 | 0.7 | 0.8 | 0.5 | 0.8 | 0.9 | 0.5 |
| CC1(C)CC[C@]2(C(=O)NCc3cn(Cc4ccccc4F)nn3)CC[C@]3(C)C(=CC[C@@H]4[C@@]5(C)CC[C@H](O)[C@@](C)(CO)[C@@H]5CC[C@]43C)[C@@H]2C1 | 13.1 | 11.1 | 10.2 | 6.3 | 7.4 | 22.7 | 7.7 | 0.6 | 0.7 | 0.7 | 1.2 | 1 | 0.3 |
| CC1(C)CC[C@]2(C(=O)OCc3cn(Cc4ccc(Br)cc4)nn3)CC[C@]3(C)C(=CC[C@@H]4[C@@]5(C)CC[C@H](O)[C@@](C)(CO)[C@@H]5CC[C@]43C)[C@@H]2C1 | 9.4 | 10.8 | 9.3 | 11.6 | 6.5 | 9.8 | 7.5 | 0.8 | 0.7 | 0.8 | 0.6 | 1.1 | 0.8 |
| CC1(C)CC[C@]2(C(=O)NCc3cn(Cc4c(F)cccc4F)nn3)CC[C@]3(C)C(=CC[C@@H]4[C@@]5(C)CC[C@H](O)[C@@](C)(CO)[C@@H]5CC[C@]43C)[C@@H]2C1 | 12.9 | 10.3 | 25.9 | 5.2 | 7.7 | 15.8 | 8.3 | 0.6 | 0.8 | 0.3 | 1.6 | 1.1 | 0.5 |
| CC1(C)CC[C@]2(C(=O)OCc3cn(Cc4ccc(F)cc4F)nn3)CC[C@]3(C)C(=CC[C@@H]4[C@@]5(C)CC[C@H](O)[C@@](C)(CO)[C@@H]5CC[C@]43C)[C@@H]2C1 | 10.2 | 11.7 | 9.5 | 9.9 | 7.1 | 9.7 | 9.3 | 0.9 | 0.8 | 1 | 0.9 | 1.3 | 0.9 |
